Results pooled from the literature.
Lines come from different studies, so protocols differ.
Target: Mitogen-activated protein kinase kinase kinase kinase 4 (MAP4K4, Homo sapiens, UniProt O95819)

SMILES | effect on | action | technique | concentration | quantity | result
CC(C)(C)c1cc(C=C(C#N)C#N)cc(Br)c1O | enzyme activity | inhibitor | – | 0.5 µM | remaining activity | 96.2%
Cn1cncc1[C@](O)(COc1ccc(C#N)cc1-c1ccc(OC(F)(F)F)cc1)c1ccc(C#N)cc1 | cell-free assay | – | competition with immobilised ligand | 1 µM | remaining binding | 100%
Nc1ncc(-c2nc(N3CCOCC3)nc(N3CCOCC3)n2)c(C(F)F)n1 | binding | – | competition with immobilised ligand | 10 µM | remaining binding | 100%
O=c1[nH]c2ccccc2n1C1CCN(Cc2ccc(-c3[nH]c4cc5ncnc5cc4nc3-c3ccccc3)cc2)CC1 | cell-free assay | – | – | 0.5 µM | remaining signal | 99.5%
Cc1nn(C)cc1-c1nc2c(N3CCN(Cc4ccc(Cl)cc4)CC3)c(Cl)cnc2[nH]1 | binding | – | competition with immobilised ligand | 1 µM | remaining binding | 88%
Cn1cc(-c2cc(F)cc(N3CCn4c(cc5c4CCCC5)C3=O)c2CO)cc(Nc2ccc(N3CCN(C4COC4)CC3)cn2)c1=O | enzyme activity | inhibitor | – | 0.1 µM | inhibition | 23%
COc1ncccc1-c1cnn2ccc(N3CCN(C(=O)OC(C)C)CC3)nc12 | binding | – | competition with immobilised ligand | 1 µM | remaining binding | 83%
N#CC1(c2ccccn2)CCN(Cc2cc(C(=O)O)c(=O)n3ccccc23)CC1 | cell-free assay | – | competition with immobilised ligand | 1 µM | remaining binding | 87%
Cn1cc(-c2cccc(N3CCc4c(sc5c4CC(C)(C)C5)C3=O)c2CO)cc(Nc2ccncn2)c1=O | enzyme activity | inhibitor | – | 1 µM | inhibition | 4%
